According to ChEMBL document CHEMBL1782010, “Synthesis and evaluation of quinoxaline derivatives as potential influenza NS1A protein inhibitors” (Bioorg Med Chem Lett, 2011):
pIC50: −log10 of the molar value. Calls of active or inactive are those of the source. The calls are words filed in the database; no cut-off is given here.

Experiments:
Nucleic Acid [1] = assay: Binding affinity to double strand RNA assessed as compound intercalation to double strand RNA at 50 uM after 1 hr by fluorescence polarization assay; assay type: nucleic-acid assay
Summary of the method: (§1)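 Counter-screen of FAM-dsRNA alone, with no NS1A target, by an analogous fluorescence polarization assay at 50 μM compound. Reported as % intercalation: a positive sign means intercalation into the dsRNA, a negative sign means denaturation of the dsRNA to single strands. Duplicates averaged.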

[2] = Inhibition of Influenza A/Udorn/72/H3N2 full length GST-tagged NS1A/FAM-dsRNA-interaction after 1 hr by fluorescence polarization assay; parameters: species or system Influenza A virus (A/udorn/1972(H3N2))
Summary of the method: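 Dose-dependent version of the FAM-dsRNA/NS1A fluorescence polarization binding assay. The rise in polarization on probe binding to NS1A gives the read-out, and IC50 is taken from the dose-response. Run in duplicate; values averaged.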

Influenza A virus [3] = assay: Antiviral activity against Influenza A/Udorn/72 virus infected in MDCK cells assessed as reduction of plaque forming unit at 60 uM treated 1 hr after infection measured after 36 hrs by plaque assay; assay type: functional, organism-based; conditions: Influenza A virus (A/udorn/1972(H3N2))
Summary of the method: (§2)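 MDCK cells infected with influenza A/Udorn/72, either at MOI 5 (single-cycle growth) or at MOI 0.001 (multiple-cycle growth). After 1 h infection, growth medium containing compound diluted in DMSO was added; control received 0.1% DMSO. Virus yield was followed over time as growth curves.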

[4] = tested on: Influenza A virus (A/udorn/1972(H3N2)); assay: Inhibition of Influenza A/Udorn/72/H3N2 full length GST-tagged NS1A/FAM-double strand RNA-interaction at 50 uM after 1 hr by fluorescence polarization assay
Summary of the method: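 Fluorescence polarization: carboxyfluorescein-labelled dsRNA (FAM-dsRNA) probe binds NS1A protein, which raises polarization. Disruption of binding read at 50 μM compound and reported as % binding. Run in duplicate; values averaged.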

Influenza A virus [5] = assay: Antiviral activity against Influenza A/Udorn/72 virus infected in MDCK cells assessed as inhibition of viral growth at 30 uM treated 1 hr after infection measured up to 15 hrs by plaque assay relative to control; assay type: functional, Influenza A virus (A/udorn/1972(H3N2)); summary of the method: as §2
Nucleic Acid [6] = assay: Binding affinity to double strand RNA assessed as denaturation of double strand RNA to single strand RNA at 50 uM after 1 hr by fluorescence polarization assay; assay type: nucleic-acid assay; summary of the method: as §1

Question: Which Activity (Nucleic Acid [1]) does the source give for O=C(NCc1ccco1)c1ccc2nc(-c3ccco3)c(-c3ccco3)nc2c1 here?
Answer: The Activity was 5.9%.

Question: What about the pIC50 [2] of the same molecule?
Answer: The pIC50 was 5.46.

Question: And the Activity (Influenza A virus [3])?
Answer: The Activity was “inactive”.

Question: And the inhibition [4]?
Answer: The inhibition was 79.5%.

Question: What about the “fold change (FC)” value (Influenza A virus [5]) of the same molecule?
Answer: The value was 10.

Question: For c1ccc(-c2nc3ccccc3nc2-c2ccccn2)nc1, which Activity (Nucleic Acid [1]) is on record?
Answer: The Activity was 2.3%.

Question: And the inhibition [4]?
Answer: Its inhibition is -3.1%.

Question: For O=[N+]([O-])c1ccc2nc(-c3ccccn3)c(-c3ccccn3)nc2c1, which inhibition [4] is on record?
Answer: The inhibition was 7.8%.

Question: And the Activity (Nucleic Acid [6])?
Answer: Its Activity is -5.6%.

Question: Which results are given for Oc1ccccc1-c1nc2ccccc2nc1-c1ccccc1O?
Answer: Activity (Nucleic Acid [1]): -1%; inhibition [4]: -0.9%

Question: Which results are given for O=C(NCc1cccs1)c1ccc2nc(-c3ccco3)c(-c3ccco3)nc2c1?
Answer: inhibition [4]: 8.2%; Activity (Nucleic Acid [6]): -10.5%

Question: With O=C(O)c1ccc2nc(-c3ccccn3)c(-c3ccccn3)nc2c1 as the molecule, how does the Activity (Nucleic Acid [1]) read?
Answer: Its Activity is 2.9%.

Question: And the inhibition [4]?
Answer: Its inhibition is 15.7%.

Question: Which Activity (Nucleic Acid [1]) does the source give for COc1ccc(-c2nc3ccccc3nc2-c2ccc(OC)cc2)cc1 here?
Answer: The Activity was 1.4%.

Question: And the inhibition [4]?
Answer: The inhibition was 0.5%.

Question: For COC(=O)c1ccc(CNC(=O)c2ccc3nc(-c4ccco4)c(-c4ccco4)nc3c2)cc1, which Activity (Nucleic Acid [1]) is on record?
Answer: Its Activity is 8.8%.

Question: And the inhibition [4]?
Answer: Its inhibition is 47.9%.

Question: What does the source list for COc1cccc(-c2nc3ccc(OC)cc3nc2-c2cccc(OC)c2)c1?
Answer: inhibition [4]: 7.2%; Activity (Nucleic Acid [6]): -8.4%

Question: Which inhibition [4] does the source give for O=C(O)c1ccc2nc(-c3ccc(O)cc3)c(-c3ccc(O)cc3)nc2c1 here?
Answer: The inhibition was 13.3%.

Question: What about the Activity (Nucleic Acid [6]) of the same molecule?
Answer: The Activity was -7.7%.

Question: With O=[N+]([O-])c1ccc2nc(-c3ccco3)c(-c3ccco3)nc2c1 as the molecule, how does the Activity (Nucleic Acid [1]) read?
Answer: The Activity was 25.9%.

Question: What about the inhibition [4] of the same molecule?
Answer: Its inhibition is 25.5%.

Question: For COc1cc(CNC(=O)c2ccc3nc(-c4ccco4)c(-c4ccco4)nc3c2)cc(OC)c1OC, which inhibition [4] is on record?
Answer: Its inhibition is 53.6%.

Question: What about the Activity (Nucleic Acid [6]) of the same molecule?
Answer: Its Activity is -4.7%.

Question: With c1ccc2nc(-c3ccc4c(c3)OCO4)c(-c3ccc4c(c3)OCO4)nc2c1 as the molecule, how does the Activity (Nucleic Acid [1]) read?
Answer: The Activity was 7.9%.

Question: What about the inhibition [4] of the same molecule?
Answer: The inhibition was 1.5%.

Question: What does the source list for O=C(O)c1ccc2nc(-c3cccc(O)c3)c(-c3cccc(O)c3)nc2c1?
Answer: Activity (Nucleic Acid [1]): -3.4%; inhibition [4]: 28.7%

Question: Which results are given for COc1ccccc1CNC(=O)c1ccc2nc(-c3ccco3)c(-c3ccco3)nc2c1?
Answer: inhibition [4]: 29.5%; Activity (Nucleic Acid [6]): -17.7%

Question: With COc1ccc(-c2nc3ccc(OC)cc3nc2-c2ccc(OC)cc2)cc1 as the molecule, how does the Activity (Nucleic Acid [1]) read?
Answer: Its Activity is 5.7%.

Question: And the inhibition [4]?
Answer: Its inhibition is 1.8%.

Question: Which results are given for COc1ccc2nc(-c3ccccc3OC)c(-c3ccccc3OC)nc2c1?
Answer: inhibition [4]: 4.4%; Activity (Nucleic Acid [6]): -5%

Question: Which results are given for Oc1ccc2nc(-c3ccccc3O)c(-c3ccccc3O)nc2c1?
Answer: Activity (Nucleic Acid [1]): 0.9%; inhibition [4]: 10.9%

Question: Which Activity (Nucleic Acid [1]) does the source give for O=[N+]([O-])c1ccc2nc(-c3ccc4c(c3)OCO4)c(-c3ccc4c(c3)OCO4)nc2c1 here?
Answer: The Activity was 24.4%.

Question: And the inhibition [4]?
Answer: The inhibition was 56.6%.

Question: What does the source list for Oc1ccc(-c2nc3ccccc3nc2-c2ccc(O)cc2)cc1?
Answer: Activity (Nucleic Acid [1]): 8.5%; inhibition [4]: 10.2%

Question: Which results are given for O=C(NCc1ccccn1)c1ccc2nc(-c3ccco3)c(-c3ccco3)nc2c1?
Answer: pIC50 [2]: 4.36; inhibition [4]: 64.7%; Activity (Nucleic Acid [6]): -9.6%

Question: With COc1ccc(-c2nc3ccc([N+](=O)[O-])cc3nc2-c2ccc(OC)cc2)cc1 as the molecule, how does the Activity (Nucleic Acid [1]) read?
Answer: The Activity was 113%.

Question: What does the source list for O=C(O)c1ccc2nc(-c3ccc4c(c3)OCO4)c(-c3ccc4c(c3)OCO4)nc2c1?
Answer: inhibition [4]: 23.2%; Activity (Nucleic Acid [6]): -4.8%

Question: Which inhibition [4] does the source give for O=C(NCc1ccccc1F)c1ccc2nc(-c3ccco3)c(-c3ccco3)nc2c1 here?
Answer: The inhibition was 11.6%.

Question: What about the Activity (Nucleic Acid [6]) of the same molecule?
Answer: The Activity was -11.3%.

Question: For COc1cccc(CNC(=O)c2ccc3nc(-c4ccco4)c(-c4ccco4)nc3c2)c1, which Activity (Nucleic Acid [1]) is on record?
Answer: The Activity was 4.5%.

Question: What about the pIC50 [2] of the same molecule?
Answer: The pIC50 was 5.21.

Question: What about the inhibition [4] of the same molecule?
Answer: The inhibition was 74%.

Question: Which inhibition [4] does the source give for COc1ccccc1-c1nc2ccc(C(=O)O)cc2nc1-c1ccccc1OC here?
Answer: Its inhibition is 2.8%.

Question: And the Activity (Nucleic Acid [6])?
Answer: Its Activity is -2.5%.

Question: Which inhibition [4] does the source give for COc1cccc(-c2nc3ccccc3nc2-c2cccc(OC)c2)c1 here?
Answer: Its inhibition is 1.4%.

Question: And the Activity (Nucleic Acid [6])?
Answer: The Activity was -6%.

Question: Which results are given for O=C(NCc1cccc(F)c1)c1ccc2nc(-c3ccco3)c(-c3ccco3)nc2c1?
Answer: inhibition [4]: 13.6%; Activity (Nucleic Acid [6]): -11.6%

Question: What does the source list for COc1ccc(CNC(=O)c2ccc3nc(-c4ccco4)c(-c4ccco4)nc3c2)cc1?
Answer: Activity (Nucleic Acid [1]): 7.6%; inhibition [4]: 44%

Question: For O=C(NCc1ccc(F)cc1)c1ccc2nc(-c3ccco3)c(-c3ccco3)nc2c1, which Activity (Nucleic Acid [1]) is on record?
Answer: Its Activity is 6.3%.

Question: And the inhibition [4]?
Answer: The inhibition was 49%.

Question: What does the source list for Oc1ccc(-c2nc3ccc(O)cc3nc2-c2ccc(O)cc2)cc1?
Answer: Activity (Nucleic Acid [1]): 29.5%; inhibition [4]: 38.8%

Question: With COc1ccc2nc(-c3ccco3)c(-c3ccco3)nc2c1 as the molecule, how does the Activity (Nucleic Acid [1]) read?
Answer: The Activity was -3.2%.

Question: What about the inhibition [4] of the same molecule?
Answer: The inhibition was 54.3%.

Question: Which inhibition [4] does the source give for O=[N+]([O-])c1ccc2nc(-c3ccc(O)cc3)c(-c3ccc(O)cc3)nc2c1 here?
Answer: Its inhibition is 19.5%.

Question: What about the Activity (Nucleic Acid [6]) of the same molecule?
Answer: Its Activity is -32%.

Question: For O=[N+]([O-])c1ccc2nc(-c3cccc(O)c3)c(-c3cccc(O)c3)nc2c1, which inhibition [4] is on record?
Answer: Its inhibition is 42.8%.

Question: What about the Activity (Nucleic Acid [6]) of the same molecule?
Answer: The Activity was -15.8%.

Question: For O=C(O[C@@H]1Cc2c(O)cc(O)cc2O[C@@H]1c1cc(O)c(O)c(O)c1)c1cc(O)c(O)c(O)c1, which inhibition [4] is on record?
Answer: The inhibition was 89%.

Question: What does the source list for COc1ccc(CNC(=O)c2ccc3nc(-c4ccco4)c(-c4ccco4)nc3c2)cc1OC?
Answer: Activity (Nucleic Acid [1]): 5.6%; inhibition [4]: 39.5%

Question: Which results are given for c1coc(-c2nc3ccccc3nc2-c2ccco2)c1?
Answer: inhibition [4]: 7.3%; Activity (Nucleic Acid [6]): -23.7%

Question: Which inhibition [4] does the source give for COC(=O)CNC(=O)c1ccc2nc(-c3ccco3)c(-c3ccco3)nc2c1 here?
Answer: Its inhibition is 26.7%.

Question: And the Activity (Nucleic Acid [6])?
Answer: Its Activity is -27.9%.

Question: With COc1ccccc1-c1nc2ccc([N+](=O)[O-])cc2nc1-c1ccccc1OC as the molecule, how does the inhibition [4] read?
Answer: Its inhibition is 6.7%.

Question: And the Activity (Nucleic Acid [6])?
Answer: Its Activity is -3.7%.

Question: What does the source list for Oc1cccc(-c2nc3ccc(O)cc3nc2-c2cccc(O)c2)c1?
Answer: Activity (Nucleic Acid [1]): 18.2%; inhibition [4]: 25%

Question: Which Activity (Nucleic Acid [1]) does the source give for O=C(O)c1ccc2nc(-c3ccco3)c(-c3ccco3)nc2c1 here?
Answer: The Activity was 5.8%.

Question: And the inhibition [4]?
Answer: Its inhibition is 60.9%.

Question: With Oc1cccc(-c2nc3ccccc3nc2-c2cccc(O)c2)c1 as the molecule, how does the inhibition [4] read?
Answer: The inhibition was 10.9%.

Question: What about the Activity (Nucleic Acid [6]) of the same molecule?
Answer: Its Activity is -4.8%.

Question: With COC(=O)c1ccc2nc(-c3ccco3)c(-c3ccco3)nc2c1 as the molecule, how does the pIC50 [2] read?
Answer: The pIC50 was 4.13.

Question: And the inhibition [4]?
Answer: The inhibition was 76%.

Question: And the Activity (Nucleic Acid [6])?
Answer: The Activity was -12.3%.

Question: What does the source list for COc1cccc(-c2nc3ccc(C(=O)O)cc3nc2-c2cccc(OC)c2)c1?
Answer: inhibition [4]: 9.1%; Activity (Nucleic Acid [6]): -4.4%

Question: With COc1ccccc1-c1nc2ccccc2nc1-c1ccccc1OC as the molecule, how does the inhibition [4] read?
Answer: Its inhibition is 5%.

Question: And the Activity (Nucleic Acid [6])?
Answer: Its Activity is -6.7%.

Question: With COc1cccc(-c2nc3ccc([N+](=O)[O-])cc3nc2-c2cccc(OC)c2)c1 as the molecule, how does the Activity (Nucleic Acid [1]) read?
Answer: The Activity was 1.9%.

Question: And the inhibition [4]?
Answer: The inhibition was 1.5%.

Question: With COc1ccc(-c2nc3ccc(C(=O)O)cc3nc2-c2ccc(OC)cc2)cc1 as the molecule, how does the inhibition [4] read?
Answer: The inhibition was 4.5%.

Question: What about the Activity (Nucleic Acid [6]) of the same molecule?
Answer: The Activity was -4.8%.
